Laboratory results from the array DNA melting data of Ke et al. (doi:10.1101/2024.01.08.574731).

Key:
[1] = melting temperature; fluorescence melt of hairpins on a sequencing array, two-state fit, raised by 9.35 °C to match UV melts; settings: sodium 0.088 M
Procedure, shortened: (§1)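 Melting temperature and folding enthalpy were derived from bootstrapped two-state fits. The fitted temperatures were raised by 9.35 °C to agree with UV melts, and four replicates were combined by inverse variance. The underlying data were Cy3 fluorescence images of library hairpins, with annealed Cy3 and quencher oligos, on a sequenced MiSeq flow cell in 50 mM Na-HEPES pH 8.0, 25 mM NaCl, taken in 2.5 °C steps up to 60 °C, normalised to pre-quench Cy3 and to control constructs.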

[2] = folding enthalpy; higher = less favourable; fluorescence melt of hairpins on a sequencing array, two-state fit; settings: sodium 0.088 M
Procedure, shortened: as §1

Sequence | Tm [1] [°C] | folding enthalpy [2] [kcal/mol]
GTGGGCCGAAAGGCCAC (((.(((....)))))) | 64.9 | -10.7
GTGGGCGAAAGCCGACAC ((((((....)))..))) | 53.8 | -13.6
GTGGGCGAAAGCCTACAC ((((((....)))..))) | 55.1 | -11.9
GTGGGCGAAAGCCTCCAC ((((((....)))..))) | 37.6 | -11.7
GTGGGCGAAAGCCTTCAC ((((((....)))..))) | 33.1 | -12.7
GTGGGGAAACCCAC (((((....))))) | 62 | -25.7
GTGGGGGCGAAAGCCCAC (((..(((....)))))) | 65.5 | -15.1
GTGGGTACGAAAGTACAC (((..(((....)))))) | 55 | -31.6
GTGGGTCGAAAGACTCAC (((.(((....))).))) | 59 | -40.4
GTGGGTGCGAAAGCACAC (((..(((....)))))) | 64.2 | -17.5
GTGGGTGGAAACACCTAC ((.((((....)))).)) | 51 | -21.3
GTGGGTGGAAACACCTGC (..((((....))))..) | 43 | -14.7
GTGGTAACGAAAGTTCAC (((..(((....)))))) | 35.7 | -10.7
GTGGTAGCGAAAGCTCAC (((..(((....)))))) | 43.8 | -18.1
GTGGTCGAAAGACCCCAC ((((((....)))..))) | 38 | -9.79
GTGGTCGAAAGACCGCAC ((((((....)))..))) | 55.6 | -11.6
GTGGTCGAAAGACGCAC ((((((....))).))) | 49.3 | -16.3
GTGGTCGAAAGACGGCAC ((((((....)))..))) | 38.5 | -16.8
GTGGTCGAAAGACTCAC ((((((....))).))) | 46.2 | -19.6
GTGGTCGCGAAAGCGCAC (((..(((....)))))) | 44.9 | -12.4
GTGGTCGGAAACGACTAC ((.((((....)))).)) | 53.7 | -30
GTGGTCGGAAACGATCGC (.(.(((....))).).) | 46.1 | -22.4
GTGGTCTCGAAAGAGCAC (((..(((....)))))) | 48.8 | -25.9

Sequence | Tm [1] [°C] | folding enthalpy [2] [kcal/mol]
GTGGTGGGAAACCACCGC (.(((((....))))).) | 60.5 | -29.4
GTGGTGGGAAACCACTAC ((.((((....)))).)) | 56.1 | -22.5
GTGGTGGGAAACCACTGC (..((((....))))..) | 55.1 | -24.2
GTGGTTCGAAAGAATCAC (((.(((....))).))) | 53.7 | -47.5
GTGGTTGAAAAACCAC ((((((....)))))) | 59.7 | -37.8
GTGGTTGGAAACAATCAC (((.(((....))).))) | 47.7 | -36.6
GTGTAACGAAAGTTCAC (((.(((....)))))) | 44.6 | -20
GTGTAAGGAAACCTACAC (((((.(....).))))) | 38.1 | -30.6
GTGTAAGGAAACTTATAC ((.((((....)))).)) | 33.8 | -19.6
GTGTACCCGAAAGGGCAC (((..(((....)))))) | 48.3 | -20.6
GTGTACGAAAGTAGGCAC ((((((....)))..))) | 32.8 | -16.5
GTGTAGAAATACAC (((((....))))) | 41.6 | -21.8
GTGTAGCGAAAGCTCAC (((.(((....)))))) | 51.8 | -23.2
GTGTAGGAAACTACAC ((((((....)))))) | 53.5 | -38.1
GTGTAGGGAAACCTATAC ((.((((....)))).)) | 38.2 | -24.8
GTGTAGTCGAAAGACCAC (((..(((....)))))) | 42.1 | -19.5
GTGTATCGAAAGATCAC (((.(((....)))))) | 46 | -29.4
GTGTATCGAAAGATCCAC (((.(((....))).))) | 41.2 | -33.5
GTGTATGCGAAAGCACAC (((..(((....)))))) | 45.4 | -22.1
GTGTATTCGAAAGAACAC (((..(((....)))))) | 32.8 | -19.1
GTGTCAACGAAAGTTCAC (((..(((....)))))) | 29.8 | -8.71
GTGTCAGGAAACTGACAC (((((((....))))))) | 66.4 | -37
GTGTCCACGAAAGTGCAC (((..(((....)))))) | 39.3 | -15.1

Sequence | Tm [1] [°C] | folding enthalpy [2] [kcal/mol]
GTGTCCCCGAAAGGGCAC (((..(((....)))))) | 49.6 | -21.4
GTGTCCGAAAGGAAACAC ((((((....)))..))) | 46.5 | -22.4
GTGTCCGAAAGGAACCAC ((((((....)))..))) | 35.3 | -12.6
GTGTCCGAAAGGAATCAC ((((((....)))..))) | 34.3 | -17.3
GTGTCCGAAAGGACTCAC ((((((....)))..))) | 39.4 | -10
GTGTCCGAAAGGAGCCAC ((((((....)))..))) | 33.5 | -14.5
GTGTCCGGAAACGAACAC ((((.((....)).)))) | 45.4 | -32.5
GTGTCGACGAAAGTCCAC (((..(((....)))))) | 37.2 | -17.8
GTGTCGGCGAAAGCCCAC (((..(((....)))))) | 43.8 | -13.5
GTGTCGGGAAACCGATGC (..((((....))))..) | 46 | -23.8
GTGTCTCCGAAAGGACAC (((..(((....)))))) | 45.7 | -25.1
GTGTCTGCGAAAGCACAC (((..(((....)))))) | 43.8 | -14.6
GTGTCTGGAAACAGATGC (..((((....))))..) | 40.2 | -20.7
GTGTGAGAAATCACAC ((((((....)))))) | 55.8 | -30.9
GTGTGAGGAAACCCACAC (((((.(....).))))) | 48.3 | -31.7
GTGTGCGAAAGCACCAC ((((((....))).))) | 51 | -9.37
GTGTGCGAAAGCACTCAC ((((((....)))..))) | 41.8 | -8.88
GTGTGCGAAAGCAGCAC ((((((....))).))) | 52.5 | -20.1
GTGTGCGAAAGCATGCAC ((((((....)))..))) | 45.1 | -16.1
GTGTGCGGAAACGCATAC ((.((((....)))).)) | 54.6 | -37
GTGTGGAAACACAC (((((....))))) | 60.6 | -25.8
GTGTGGCGAAAGCCCCAC (((.(((....))).))) | 51.3 | -23.5
GTGTGGGGAAACCCATAC ((.((((....)))).)) | 49.2 | -30.9

Sequence | Tm [1] [°C] | folding enthalpy [2] [kcal/mol]
GTGTGGGGAAACCTACAC ((((.((....)).)))) | 50.6 | -32.6
GTGTGGGGAAACCTGCAC (((..((....))..))) | 44.8 | -31.9
GTGTGTACGAAAGTACAC (((..(((....)))))) | 64.2 | -14.8
GTGTGTGGAAACGCATAC ((.((.(....).)).)) | 36 | -22.9
GTGTTAACGAAAGTTCAC (((..(((....)))))) | 34.9 | -12.5
GTGTTACGAAAGTATCAC (((.(((....))).))) | 46.8 | -30.7
GTGTTAGCGAAAGCTCAC (((..(((....)))))) | 44.2 | -21.9
GTGTTCCGAAAGGATCAC (((.(((....))).))) | 51.5 | -34.4
GTGTTCGAAAGAAAACAC ((((((....)))..))) | 38.2 | -22.6
GTGTTCGAAAGAACAC ((((((....)))))) | 68.6 | -31.5
GTGTTCGAAAGAATACAC ((((((....)))..))) | 42.6 | -22.9
GTGTTCGGAAACGAACAC (((((((....))))))) | 67.9 | -36.3
GTGTTCGGAAACGAATAC ((.((((....)))).)) | 49.2 | -31.7
GTGTTGGGAAACCAACGC (.(((((....))))).) | 54.2 | -32.8
GTGTTGGGAAACTAACGC (.(((.(....).))).) | 35.9 | -25.5
GTGTTTCGAAAGAACAC (((.(((....)))))) | 46.9 | -32.3
GTTAAAGCGAAAGCTAAC (((..(((....)))))) | 35.6 | -10.3
GTTAACCGAAAGGTAAAC (((.(((....))).))) | 41.9 | -25.2
GTTAACGAAAGTTAAAC ((((((....))).))) | 36 | -16.7
GTTAACGAAAGTTCAAC ((((((....))).))) | 26.5 | -12.2
GTTAACGAAAGTTGAAC ((((((....))).))) | 28.2 | -12.8
GTTAACGCGAAAGCGAAC (((..(((....)))))) | 32.9 | -8.96
